In article PMC11164094 (International Journal of Nanomedicine, 2024):
Converted amounts (≈) assume the structure as drawn.

Key:
[1] = test system: HUA mice; assay: In vivo anti-hyperuricemia study; design: species or system KM mice; conditions: for serum UA level vs HUA group: gavage once daily, 5 mg/kg FEB, 10 mg/kg OBB, 1, 2, 4 mg/kg OBB-HP-β-CD SDDS
In short: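 KM mice (male, 20 ± 2 g, 4 weeks, SPF) were acclimatised ≥7 days at 24 ± 1°C, n = 10/group. Hyperuricemia was induced daily for 10 days with PO 300 mg/kg i.p. plus HX 300 mg/kg oral. Test compound was gavaged 1 h post-challenge, once daily for 7 days. Kidneys were taken 1 h after the last dose, fixed 24 h in 4% PFA, paraffin-embedded, sectioned at 4 μm, H&E-stained and blind-scored at 200× (n = 3).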

[2] = previous study; cited from earlier work
[3] = Pharmacokinetic study in rats; assay type: in vivo; conditions: male, Sprague Dawley, rat, blood, oral, 50 mg/kg
In short: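 Male Sprague Dawley rats (200–240 g) were fasted overnight with free water and dosed in groups of 6. Dose was 50 mg/kg test compound, given p.o. as raw material or as HP-β-CD supersaturated formulation, or i.v. as formulation. Heparinized orbital blood was drawn at 0.083–24 h. Acetonitrile protein precipitation with piperine internal standard; centrifuged 2000 ×g, 10 min; residue redissolved in methanol, filtered; HPLC.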

[4] = previous study; cited from earlier work; remark: listed apart in the source
[5] = Appearance and solubility of prepared samples in water; assay type: physicochemical
[6] = Solubility test of OBB in different dissolution media and excipient solutions; assay type: physicochemical; conditions: for Solubility: 25°C, shaken 24 h
In short: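 Excess test compound was added to each medium, with solid excipients made up as 25 mg/mL aqueous solutions. Samples were shaken at 90 rpm and 25°C for 24 h to reach equilibrium. They were then centrifuged (9000 ×g, 20 min), and the supernatant was filtered (0.22 µm), diluted and quantified by HPLC. HPLC used a C18 column with methanol-water 70:30 and 0.1% formic acid, isocratic at 1.0 mL/min, 30°C.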

Row | Compound | renal histopathological damage (H&E) vs HUA group [1] | serum UA level vs HUA group [1] | safety profile [2] | bioavailability [3] [%] | anti-hyperuricemic activity [4] | appearance after addition of water and sufficient stirring [5] | solubility at 24 h ([6]; artificial gastric fluid) [µg/mL] | Solubility ([6]; artificial intestinal fluid) | Solubility ([6]; water)
1 | Cc1nc(-c2ccc(OCC(C)C)c(C#N)c2)sc1C(=O)O [FEB, febuxostat, reference compound] | effectively ameliorated | significantly decreased | – | – | – | – | – | – | –
2 | COc1ccc2cc3n(c(=O)c2c1OC)CCc1cc2c(cc1-3)OCO2 [OBB, Oxyberberine] | effectively ameliorated | significantly decreased | favorable safety profile | 1.55 | comparable to the first-line agent febuxostat | remained cloudy | ~0.32 (≈ 0.911 µM) | completely insoluble | completely insoluble
